Nine compounds from ChEMBL document CHEMBL4811241, “Revisiting Pyrazolo[3,4-d]pyrimidine Nucleosides as Anti-Trypanosoma cruzi and Antileishmanial Agents” (J Med Chem, 2021) can be followed below.

pEC50, pIC50: −log10 of the molar value. The source made the active and inactive calls. The calls are words filed in the database; no cut-off is given here.

In data set [1] the test system is Trypanosoma cruzi. In words: Antitrypanosomal activity against intracellular amastigote form of Trypanosoma cruzi Y infected in Swiss Webster mouse cardiomyocytes assessed as inhibition of parasite growth incubated for 48 hrs by Giemsa staining based microscopic analysis. Format: functional, organism-based. As to conditions: Cardiac muscle cell. In a few lines:
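Primary 2D mouse embryo cardiac cell cultures, infected for 24 h, then washed and exposed for 48 h at 37 °C to a serial dilution. Cells fixed and stained with Giemsa; infected cells and parasites per infected cell scored in 200 host cells. Activity expressed from the inhibition index; two independent experiments run in duplicate.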

Data set [2] in a line: Cytotoxicity against Swiss mouse peritoneal macrophages assessed as cell detachment, lysis and granulation measured after 5 days by microscopic analysis. The format is cell-based, Peritoneal macrophage. Conditions: time 5 day. Summed up:
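Scored within the Leishmania macrophage assay over 5 days: detachment, lysis and granulation judged semi-quantitatively by microscopy across at least 500 cells. CC50 derived from % reduction in normal cells versus untreated wells.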

Data set [3] is described as follows: Cytotoxicity against Swiss Webster mouse 2D cardiomyocytes assessed as reduction in cell viability measured after 48 hrs by PrestoBlue assay. Also noted: species or system Cardiac Muscle Cell. As to conditions: read-out: LC50. In a few lines: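 Mouse embryo heart cells as monolayer (2D) or 3D aggregates (25 × 10³ cells/well on 1% agarose). Uninfected cultures exposed 48 h to rising concentrations. Morphology checked by light microscopy; viability read by PrestoBlue; CC₅₀ determined.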

Data set [4] is described as follows: Selectivity index, ratio of CC50 for human MRC-5 SV2 cells to IC50 for antitrypanosomal activity against nifurtimox-sensitive Trypanosoma cruzi Tulahuen CL2 infected in human MRC-5 SV2 cells. The format is toxicity, cell-based. As to conditions: read-out: Ratio CC50/IC50. Summed up: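 Ratio of MRC-5SV2 CC50 (3-day resazurin assay) to IC50 against T. cruzi amastigotes in MRC-5SV2 cells (7-day CPRG assay).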

Data set [5] is described as follows: Cytotoxicity against human MRC-5 SV2 cells assessed as reduction in cell growth measured after 3 days by resazurin dye based fluorometric analysis. Conditions: time 3 day. In general terms: Resazurin is reduced to fluorescent resorufin, in cell work by metabolically active cells.
Data set [6] in a line: Selectivity index, ratio of CC50 for Swiss mouse peritoneal macrophages to IC50 for antileishmanial activity against amastigote form of Leishmania infantum MHOM/MA(BE)/67 infected in Swiss mouse peritoneal macrophages. Format: toxicity. Conditions: read-out: Ratio CC50/IC50. Summed up: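 Ratio of macrophage CC50 to L. infantum amastigote IC50, both taken from the same 5-day macrophage assay.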

Data set [7] relates to Trypanosoma cruzi. The data set can be described thus: Antitrypanosomal activity against Trypanosoma cruzi Y bloodstream trypomastigotes assessed as inhibition of parasite growth incubated for 24 hrs by light microscopy. Format: functional, organism-based.
The next data set deals with Leishmania infantum. The data set can be described thus: Antileishmanial activity against amastigote form of Leishmania infantum MHOM/MA(BE)/67 infected in Swiss mouse peritoneal macrophages assessed as reduction in parasite growth treated at 2 hrs post-infection and measured after 5 days by Giemsa staining based microscopic analysis. Format: functional, organism-based. Conditions: MHOM/MA(BE)/67, Peritoneal macrophage. In a few lines:
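Swiss mouse peritoneal macrophages, harvested after 2-day potato-starch stimulation, infected 48 h after plating; compounds added 2 h post-infection.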

Data set [8] deals with Trypanosoma cruzi. In words: Antitrypanosomal activity against nifurtimox-sensitive Trypanosoma cruzi Tulahuen CL2 infected in human MRC-5 SV2 cells assessed as inhibition of parasite growth measured after 7 days by spectrophotometric analysis. Format: functional, organism-based. As to conditions: Tulahuen CL2, MRC-5 SV2, 168 h.
Data set [9] relates to Trypanosoma brucei rhodesiense. The data set can be described thus: Antitrypanosomal activity against Trypanosoma brucei rhodesiense STIB900 measured after 6 hrs by alamar blue dye based fluorimetry analysis. Format: functional, organism-based. As to conditions: STIB900, 6 h.
Data set [10] in a line: Toxicity in Swiss webster mouse infected with Trypanosoma cruzi Y trypomastigotes assessed as animal survival at 100 mg/kg, po qd for 5 days treatment started at 6 days post-infection and measured at 34 days post-infection. The format is organism-based. Conditions: in vivo, time 29 day. Summed up:
(§1)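 Male Swiss Webster mice (18−20 g, 4−5 weeks) were infected i.p. with 10⁴ Y-strain bloodstream trypomastigotes from a donor mouse. Only mice with detectable parasitemia were treated, in groups of six. Oral gavage was given on days 6–10 post-infection, b.i.d. or q.d. as listed, in 10% Tween 80 vehicle, freshly prepared. Infected vehicle controls were included. Mortality was checked daily to 34 dpi as cumulative percentage.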

Data set [11] relates to Trypanosoma cruzi. In words: Antitrypanosomal activity against Trypanosoma cruzi strain Y bloodstream trypomastigotes infected in Swiss Webster mouse assessed as reduction in parasitemia at 100 mg/kg, po qd for 5 days treatment started at 6 days post-infection and measured at 8 days post-infection by light microscopic analysis. Format: functional, organism-based. Conditions: time 2.0 day. In a few lines: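 Male Swiss Webster mice, 18–20 g, six per group; only mice with detectable parasitemia treated. Oral gavage for 5 consecutive days (6–10 dpi); test compound given b.i.d. in 10% Tween 80, benznidazole once daily, formulations freshly prepared. Parasitemia counted by light microscopy in 5 μL blood; mortality checked daily to 34 dpi.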

A short description of data set [12]: Toxicity in Swiss webster mouse infected with Trypanosoma cruzi Y trypomastigotes assessed as animal survival at 10 mg/kg, po qd for 5 days treatment started at 6 days post-infection and measured at 34 days post-infection. Format: organism-based. As to conditions: in vivo, 696 h, time 29 day. In a few lines: as §1
The subject of data set [13] is Trypanosoma cruzi. In words: Antitrypanosomal activity against nifurtimox-sensitive Trypanosoma cruzi Tulahuen CL2 infected in Swiss mouse peritoneal macrophages assessed as inhibition of parasite growth measured after 7 days by spectrophotometric analysis. Conditions: Tulahuen CL2, Peritoneal macrophage, 168 h. The format is functional, organism-based.

Broadly, the pIC50 is the negative decadic logarithm of the IC50, by convention in mol/L. By pEC50 is commonly meant the negative decadic logarithm of the EC50, by convention in mol/L. The low end stands for a high EC50, the high end for a low EC50.

For the compound `Nc1ncnc2c1cnn2[C@@H]1O[C@H](CO)[C@@H](O)[C@H]1O`, the pIC50 was 5.61 with Trypanosoma cruzi [1], under 4.09 in the data set on Trypanosoma cruzi [7], 5.97 in the data set on Leishmania infantum and 6.54 in the data set on Trypanosoma cruzi [8]. Besides, the CC50 at 120 h in data set [2] is over 64 µM. Also, the CC50 at 48 h in [3] was over 500 µM. The values for the selectivity ratio in data set [4] and in [6] were over 219 and over 60, respectively. Moreover, the CC50 at 72 h in [5] is over 64 µM.
Take `Nc1ncnc2c1ccn2[C@@H]1O[C@H](CO)C[C@H]1O`: the pEC50 in data set [9] was 9.28.
In turn, `Nc1ncnc2c1ccn2[C@@H]1O[C@H](CO)[C@@H](O)[C@H]1O` [TUBERCIDIN] had a pEC50 in data set [9] of 7.44.
As to `O=c1[nH]cnc2c1cnn2[C@@H]1O[C@H](CO)[C@@H](O)[C@H]1O`, the CC50 at 120 h in data set [2] was over 64 µM. Besides, the selectivity ratio came out at 9 in data set [4] and 10 in data set [6]. Also, in [5], the CC50 at 72 h is over 64 µM. Also, the pIC50 with Leishmania infantum is 5.18; in the data set with Trypanosoma cruzi [8], 5.14.
Turning to `Nc1ncnc2c1c(I)nn2[C@@H]1O[C@H](CO)[C@@H](O)[C@H]1O`, the CC50 at 120 h in [2] was over 64 µM. Also, the selectivity ratio in data set [4] was 2; in data set [6] it was over 2. Also, the CC50 at 72 h in [5] was determined as 25.4 µM. The pIC50 with Leishmania infantum is 4.60; in the data set with Trypanosoma cruzi [8], 4.90.
Regarding `Nc1ncnc2c1c(-c1ccc(C(F)(F)F)cc1)nn2[C@@H]1O[C@H](CO)[C@@H](O)[C@H]1O`, in data set [2], the CC50 at 120 h is over 64 µM. The selectivity ratio in data set [4] is over 10; in data set [6], over 1. In [5], the CC50 at 72 h is over 64 µM. The pIC50 in the data set with Leishmania infantum is 4.24; in the data set on Trypanosoma cruzi [8], 5.20.
Consider `Nc1ncnc2c1c(N)nn2[C@@H]1O[C@H](CO)[C@@H](O)[C@H]1O`, for which, in data set [2], the CC50 at 120 h is 8 µM. Moreover, the selectivity ratio is 3 in data set [4] and 1 in [6]. For the same compound, the CC50 at 72 h in data set [5] is 23 µM. Also, the pIC50 was 5.17 with Leishmania infantum and 5.12 in the data set on Trypanosoma cruzi [8].
For `Nc1ncnc2[nH]ncc12`, in data set [2], the CC50 at 120 h is over 64 µM. Also, the results for the selectivity ratio in [4] and in data set [6] were 5 and over 355, respectively. In [5], the CC50 at 72 h worked out at 2.46 µM. Further, the pIC50 is 6.74 in the data set on Leishmania infantum and 6.24 in the data set on Trypanosoma cruzi [8].
In the case of `O=C(Cn1ccnc1[N+](=O)[O-])NCc1ccccc1` [BENZNIDAZOLE], the survival at 696 h in data set [10] came out at 100%. Also, the result with Trypanosoma cruzi [11] was Active. The Activity result in [12] is “Non-Toxic”. Further, the pIC50 in the data set with Trypanosoma cruzi [13] is 5.71.
